According to ChEMBL document CHEMBL3877250, “Design, synthesis, and biological evaluation of (2E)-(2-oxo-1, 2-dihydro-3H-indol-3-ylidene)acetate derivatives as anti-proliferative agents through ROS-induced cell apoptosis” (Eur J Med Chem, 2016):
Activity calls are given as the source filed them. The calls are words filed in the database; no cut-off is given here.

How the values were obtained:
[1] = Cell cycle arrest in human HCT116 cells assessed as G2/M phase accumulation at 0.1 uM after 48 hrs by Annexin V-FITC/propidium iodide staining based flow cytometry (reference value: 25.3%); format: functional; conditions: HCT-116
HCT-116 [2] = test: Induction of apoptosis in human HCT116 cells assessed as early apoptotic cells at 16 uM after 48 hrs by Annexin V-FITC/propidium iodide staining based flow cytometry (reference value: 3.8%); format: functional
Procedure, shortened: (§1)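 HCT116 seeded at 2×10^5 cells/well, cultured 6 h, then treated 48 h at 0.1, 0.5, 1, 4, 8 or 16 µM; DMSO (0.1%) served as vehicle. Cells washed twice in cold PBS, resuspended in binding buffer with FITC Annexin V and PI for 15 min at RT in the dark, diluted, and run on flow cytometry within 1 h.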

[3] = Cell cycle arrest in human HCT116 cells assessed as sub-G1 phase accumulation at 1 uM after 48 hrs by Annexin V-FITC/propidium iodide staining based flow cytometry (reference value: 4.36%); format: functional; conditions: HCT-116
HCT-116 [4] = test: Inhibition of TrxR in human HCT116 cells after 3 hrs by DTNB assay; format: cell-based
Procedure, shortened: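 HCT116 cells plated at 4 × 10⁵ cells/well in six-well plates and incubated with or without compound for 3 h. Total protein extracted and quantified. Cellular TrxR activity measured by a DTNB-based kit with absorbance read at 412 nm.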

[5] = Cytotoxicity against human L02 cells after 72 hrs by CCK-8 assay; format: toxicity, cell-based
Procedure, shortened: (§2)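 Cells kept in RPMI 1640 with 10% heat-inactivated fetal calf serum and 1% streptomycin/penicillin at 37 °C, 5% CO2. After compound exposure, CCK-8 was added and cells were incubated 4 h at 37 °C, then absorbance was read at 450 nm. Viability is relative to untreated cells (100%). IC50 comes from nonlinear regression, mean of three separate determinations. Single-concentration screen at 20 µM.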

[6] = Cytotoxicity against human MDA-MB-231 cells assessed as growth inhibition at 20 uM after 72 hrs by CCK-8 assay; format: functional; conditions: MDA-MB-231, 72 h, read-out: GI; procedure, shortened: as §2
[7] = Cell cycle arrest in human HCT116 cells assessed as G2/M phase accumulation at 2 uM after 48 hrs by Annexin V-FITC/propidium iodide staining based flow cytometry (reference value: 25.3%); format: functional; conditions: HCT-116
[8] = Cell cycle arrest in human HCT116 cells assessed as sub-G1 phase accumulation at 3 uM after 48 hrs by Annexin V-FITC/propidium iodide staining based flow cytometry (reference value: 4.36%); format: functional; conditions: HCT-116
[9] = Cell cycle arrest in human HCT116 cells assessed as S phase accumulation at 0.1 uM after 48 hrs by Annexin V-FITC/propidium iodide staining based flow cytometry (reference value: 28.43%); format: functional; conditions: HCT-116
HCT-116 [10] = test: Induction of apoptosis in human HCT116 cells assessed as late apoptotic cells at 4 uM after 48 hrs by Annexin V-FITC/propidium iodide staining based flow cytometry (reference value: 6.7%); format: functional
HCT-116 [11] = test: Induction of apoptosis in human HCT116 cells assessed as necrotic cells at 1 uM after 48 hrs by Annexin V-FITC/propidium iodide staining based flow cytometry (reference value: 0.8%); format: functional
HCT-116 [12] = test: Induction of apoptosis in human HCT116 cells assessed as late apoptotic cells at 0.1 uM after 48 hrs by Annexin V-FITC/propidium iodide staining based flow cytometry (reference value: 6.7%); format: functional
HCT-116 [13] = test: Induction of apoptosis in human HCT116 cells assessed as activation of cleaved caspases 3 after 9 hrs by Western blot method; format: functional, cell-based
Procedure, shortened: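 HCT116 plated at 4×10^5 cells/well and incubated with or without compound for 9 h. Protein then extracted and run on 12% SDS-PAGE western blot probed with anti-cleaved caspase 3, anti-caspase 3, anti-Bax and anti-Bcl-2.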

[14] = Cytotoxicity against human L02 cells assessed as growth inhibition at 20 uM after 72 hrs by CCK-8 assay; format: toxicity, cell-based; conditions: read-out: GI; procedure, shortened: as §2
[15] = Cell cycle arrest in human HCT116 cells assessed as S phase accumulation at 3 uM after 48 hrs by Annexin V-FITC/propidium iodide staining based flow cytometry (reference value: 28.43%); format: functional; conditions: HCT-116
[16] = Cell cycle arrest in human HCT116 cells assessed as S phase accumulation at 0.5 uM after 48 hrs by Annexin V-FITC/propidium iodide staining based flow cytometry (reference value: 28.43%); format: functional; conditions: HCT-116
[17] = Cytotoxicity against human SK-BR-3 cells after 72 hrs by CCK-8 assay; format: functional, cell-based; conditions: SK-BR-3, 72 h; procedure, shortened: as §2
[18] = Cytotoxicity against human HCT116 cells after 72 hrs by CCK-8 assay; format: functional, cell-based; conditions: HCT-116, 72 h; procedure, shortened: as §2
HCT-116 [19] = test: Induction of apoptosis in human HCT116 cells assessed as necrotic cells at 0.5 uM after 48 hrs by Annexin V-FITC/propidium iodide staining based flow cytometry (reference value: 0.8%); format: functional
[20] = Cytotoxicity against human OVCAR3 cells after 72 hrs by CCK-8 assay; format: functional, cell-based; conditions: OVCAR-3, 72 h; procedure, shortened: as §2
HCT-116 [21] = test: Induction of apoptosis in human HCT116 cells assessed as early apoptotic cells at 0.1 uM after 48 hrs by Annexin V-FITC/propidium iodide staining based flow cytometry (reference value: 3.8%); format: functional; procedure, shortened: as §1
[22] = Cell cycle arrest in human HCT116 cells assessed as G2/M phase accumulation at 4 uM after 48 hrs by Annexin V-FITC/propidium iodide staining based flow cytometry (reference value: 25.3%); format: functional; conditions: HCT-116
[23] = Cytotoxicity against human HL60 cells after 72 hrs by CCK-8 assay; format: functional, cell-based; conditions: HL-60, 72 h; procedure, shortened: as §2
[24] = Cell cycle arrest in human HCT116 cells assessed as G1 phase accumulation at 3 uM after 48 hrs by Annexin V-FITC/propidium iodide staining based flow cytometry (reference value: 40.83%); format: functional; conditions: HCT-116
HCT-116 [25] = test: Induction of apoptosis in human HCT116 cells assessed as early apoptotic cells at 1 uM after 48 hrs by Annexin V-FITC/propidium iodide staining based flow cytometry (reference value: 3.8%); format: functional; procedure, shortened: as §1
HCT-116 [26] = test: Induction of apoptosis in human HCT116 cells assessed as early apoptotic cells at 4 uM after 48 hrs by Annexin V-FITC/propidium iodide staining based flow cytometry (reference value: 3.8%); format: functional; procedure, shortened: as §1
[27] = Cytotoxicity against human Saos2 cells assessed as growth inhibition at 20 uM after 72 hrs by CCK-8 assay; format: functional; conditions: SAOS-2, 72 h, read-out: GI; procedure, shortened: as §2
[28] = Cell cycle arrest in human HCT116 cells assessed as sub-G1 phase accumulation at 4 uM after 48 hrs by Annexin V-FITC/propidium iodide staining based flow cytometry (reference value: 4.36%); format: functional; conditions: HCT-116
HCT-116 [29] = test: Induction of apoptosis in human HCT116 cells assessed as live cells at 0.1 uM after 48 hrs by Annexin V-FITC/propidium iodide staining based flow cytometry (reference value: 88.7%); format: functional
[30] = Cytotoxicity against human HepG2 cells after 72 hrs by CCK-8 assay; format: functional, cell-based; conditions: HepG2, 72 h; procedure, shortened: as §2
[31] = Cell cycle arrest in human HCT116 cells assessed as G1 phase accumulation at 0.1 uM after 48 hrs by Annexin V-FITC/propidium iodide staining based flow cytometry (reference value: 40.83%); format: functional; conditions: HCT-116
HCT-116 [32] = test: Induction of apoptosis in human HCT116 cells assessed as live cells at 4 uM after 48 hrs by Annexin V-FITC/propidium iodide staining based flow cytometry (reference value: 88.7%); format: functional

Structure (SMILES): CC(C)(C)OC(=O)/C=C1/C(=O)Nc2ccccc21
- Activity [1]: 20.6%
- Activity (HCT-116 [2]): 2.7%
- Activity [3]: 1.06%
- inhibition (HCT-116 [4]): Dose-dependent effect
- IC50 at 72 h [5]: 2.45 µM
- inhibition of growth at 20 µM [6]: 87.6%
- Activity [7]: 29.3%
- Activity [8]: 5.11%
- Activity [9]: 32.9%
- Activity (HCT-116 [10]): 6.6%
- Activity (HCT-116 [11]): 1.3%
- Activity (HCT-116 [12]): 6.2%
- Activity (HCT-116 [13]): Active
- inhibition at 72 h, 20 µM [14]: 64.1%
- Activity [15]: 30.1%
- Activity [16]: 28.9%
- IC50 [17]: 3.42 µM
- IC50 [18]: 2.64 µM
- Activity (HCT-116 [19]): 0.6%
- IC50 [20]: 6.55 µM
- Activity (HCT-116 [21]): 3.2%
- Activity [22]: 11.7%
- IC50 [23]: 2.45 µM
- Activity [24]: 35.6%
- Activity (HCT-116 [25]): 2.6%
- Activity (HCT-116 [26]): 3.6%
- inhibition of growth at 20 µM [27]: 83.3%
- Activity [28]: 35.7%
- Activity (HCT-116 [29]): 90.8%
- IC50 [30]: 4.64 µM
- Activity [31]: 40.8%
- Activity (HCT-116 [32]): 89.1%
